The results in this text go back to ChEMBL document CHEMBL4196066, “Design and synthesis of furyl/thineyl pyrroloquinolones based on natural alkaloid perlolyrine, lead to the discovery of potent and selective PDE5 inhibitors” (Eur J Med Chem, 2018).

The target of assay [1] is T1, cGMP-specific 3',5'-cyclic phosphodiesterase (Homo sapiens, UniProt O76074). Nature of the assay: Inhibition of N-terminal GST-tagged full length recombinant human PDE5A1 catalytic domain expressed in Baculovirus infected Sf9 insect cells using FAM-cGMP as substrate after 1 hr by fluorescence polarization assay.
Assay [2] deals with T1, cGMP-specific 3',5'-cyclic phosphodiesterase. Nature of the assay: Inhibition of PDE5 (unknown origin).
The species named for assay [3] is Homo sapiens. Nature of the assay: Selectivity ratio of IC50 for N-terminal GST-tagged full length recombinant human PDE4A1A to IC50 for N-terminal GST-tagged full length recombinant human PDE5A1 catalytic domain.
For assay [4], the target named is Cone cGMP-specific 3',5'-cyclic phosphodiesterase subunit alpha' (Homo sapiens, UniProt P51160). Nature of the assay: Inhibition of N-terminal GST-tagged full length recombinant human PDE6C expressed in Baculovirus infected Sf9 insect cells using […] as substrate after 1 hr by fluorescence polarization assay. A general note: Polarisation of emitted light reports the rotation of a fluorescent probe.
Chain of Cone cGMP-specific 3',5'-cyclic phosphodiesterase subunit alpha' (P51160 whole entry): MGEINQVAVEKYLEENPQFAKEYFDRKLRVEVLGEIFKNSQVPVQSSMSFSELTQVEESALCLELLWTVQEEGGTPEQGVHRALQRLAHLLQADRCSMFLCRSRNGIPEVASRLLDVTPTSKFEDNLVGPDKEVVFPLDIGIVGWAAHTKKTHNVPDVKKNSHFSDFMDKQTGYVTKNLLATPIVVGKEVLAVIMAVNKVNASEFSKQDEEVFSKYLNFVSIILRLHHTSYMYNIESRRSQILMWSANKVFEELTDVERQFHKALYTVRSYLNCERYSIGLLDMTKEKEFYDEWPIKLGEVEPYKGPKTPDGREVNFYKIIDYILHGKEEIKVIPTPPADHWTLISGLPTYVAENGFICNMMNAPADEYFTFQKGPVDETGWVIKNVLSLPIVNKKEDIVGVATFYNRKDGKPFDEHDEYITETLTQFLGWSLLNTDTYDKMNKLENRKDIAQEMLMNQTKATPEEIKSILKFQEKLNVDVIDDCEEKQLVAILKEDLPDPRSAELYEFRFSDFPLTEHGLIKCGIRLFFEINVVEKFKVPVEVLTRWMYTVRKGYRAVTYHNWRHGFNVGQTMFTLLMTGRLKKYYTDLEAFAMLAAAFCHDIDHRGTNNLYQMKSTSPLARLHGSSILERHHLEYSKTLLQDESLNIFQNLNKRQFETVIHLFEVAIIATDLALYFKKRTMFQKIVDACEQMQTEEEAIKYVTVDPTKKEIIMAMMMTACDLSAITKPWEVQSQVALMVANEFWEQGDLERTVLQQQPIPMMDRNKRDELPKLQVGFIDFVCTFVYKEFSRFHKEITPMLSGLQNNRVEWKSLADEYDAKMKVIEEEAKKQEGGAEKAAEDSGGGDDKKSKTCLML

The species named for assay [5] is Homo sapiens. Description: Selectivity ratio of IC50 for N-terminal GST-tagged full length recombinant human PDE6C to IC50 for N-terminal GST-tagged full length recombinant human PDE5A1 catalytic domain.
Assay [6] addresses Dual specificity calcium/calmodulin-dependent 3',5'-cyclic nucleotide phosphodiesterase 1A (Homo sapiens) (UniProt P54750). Nature of the assay: Inhibition of N-terminal GST-tagged full length recombinant human PDE1A expressed in Baculovirus infected Sf9 insect cells at 12.5 uM using FAM-cAMP as substrate after 1 hr by fluorescence polarization assay relative to control.
The target of assay [7] is cGMP-inhibited 3',5'-cyclic phosphodiesterase 3B (Homo sapiens) (UniProt Q13370). Nature of the assay: Inhibition of N-terminal GST-tagged recombinant human PDE3B (592 end residues) expressed in Baculovirus infected Sf9 insect cells at 12.5 uM using FAM-cAMP as substrate after 1 hr by fluorescence polarization assay relative to control.
Chain of cGMP-inhibited 3',5'-cyclic phosphodiesterase 3B (Homo sapiens) (Q13370 whole entry, looked up): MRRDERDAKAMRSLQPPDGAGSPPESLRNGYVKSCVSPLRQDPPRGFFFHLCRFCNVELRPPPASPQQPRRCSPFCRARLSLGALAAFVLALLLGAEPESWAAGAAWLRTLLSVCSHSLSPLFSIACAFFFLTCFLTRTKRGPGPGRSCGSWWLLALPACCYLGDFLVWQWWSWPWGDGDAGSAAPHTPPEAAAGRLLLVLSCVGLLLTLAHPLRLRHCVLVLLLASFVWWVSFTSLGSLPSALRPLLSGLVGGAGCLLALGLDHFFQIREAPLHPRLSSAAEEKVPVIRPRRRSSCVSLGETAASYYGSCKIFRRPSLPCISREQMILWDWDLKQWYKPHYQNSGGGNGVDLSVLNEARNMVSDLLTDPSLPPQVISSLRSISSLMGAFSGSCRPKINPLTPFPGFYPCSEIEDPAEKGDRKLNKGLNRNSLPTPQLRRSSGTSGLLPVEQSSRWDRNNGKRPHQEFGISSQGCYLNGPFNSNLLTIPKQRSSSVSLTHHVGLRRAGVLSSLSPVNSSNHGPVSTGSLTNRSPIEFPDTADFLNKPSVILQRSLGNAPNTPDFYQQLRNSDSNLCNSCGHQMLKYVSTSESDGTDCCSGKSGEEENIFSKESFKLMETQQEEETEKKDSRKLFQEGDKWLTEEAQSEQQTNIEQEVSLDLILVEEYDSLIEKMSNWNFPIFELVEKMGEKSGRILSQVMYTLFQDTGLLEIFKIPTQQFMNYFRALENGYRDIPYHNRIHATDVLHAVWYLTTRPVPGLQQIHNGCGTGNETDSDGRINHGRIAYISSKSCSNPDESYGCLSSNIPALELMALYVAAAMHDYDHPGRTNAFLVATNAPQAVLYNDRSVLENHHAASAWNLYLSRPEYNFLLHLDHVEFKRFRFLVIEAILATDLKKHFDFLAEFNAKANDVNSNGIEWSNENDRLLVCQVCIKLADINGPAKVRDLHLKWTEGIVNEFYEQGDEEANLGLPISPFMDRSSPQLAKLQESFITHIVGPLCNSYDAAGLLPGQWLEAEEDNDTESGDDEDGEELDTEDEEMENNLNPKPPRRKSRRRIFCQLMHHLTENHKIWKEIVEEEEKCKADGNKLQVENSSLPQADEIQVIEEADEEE
Assay [8] deals with Thoracic aorta. Nature of the assay: Vasorelaxant activity in norepinephrine-pretreated New Zealand rabbit thoracic aorta assessed as increase in aortic relaxation at 10 uM measured after 15 mins relative to control. The assay is classed as functional, Oryctolagus cuniculus. On the set-up: scale not given: the % may be the effect or the level left. An outline of the steps: (§1)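 Thoracic aortic rings from New Zealand white rabbits were held in Krebs buffer at 2 g resting tension (0%) and equilibrated 2 h. Rings were contracted to maximum with 1 µM norepinephrine (100%). Compounds were added cumulatively at 15 min intervals, with tension recorded 15 min after each dose. Relaxation % = (max − recorded)/(max − 2 g) × 100; n = 1–2 rings.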

The species named for assay [9] is Homo sapiens. Nature of the assay: Selectivity ratio of IC50 for N-terminal GST-tagged recombinant human PDE3B (592 end residues) to IC50 for N-terminal GST-tagged full length recombinant human PDE5A1 catalytic domain.
Assay [10] deals with 3',5'-cyclic-AMP phosphodiesterase 4A (Homo sapiens) (UniProt P27815). Description: Inhibition of N-terminal GST-tagged full length recombinant human PDE4A1A expressed in Baculovirus infected Sf9 insect cells at 3 uM using FAM-cAMP as substrate after 1 hr by fluorescence polarization assay relative to control.
Chain of 3',5'-cyclic-AMP phosphodiesterase 4A (Homo sapiens) (P27815 whole entry, the tested form may be a part): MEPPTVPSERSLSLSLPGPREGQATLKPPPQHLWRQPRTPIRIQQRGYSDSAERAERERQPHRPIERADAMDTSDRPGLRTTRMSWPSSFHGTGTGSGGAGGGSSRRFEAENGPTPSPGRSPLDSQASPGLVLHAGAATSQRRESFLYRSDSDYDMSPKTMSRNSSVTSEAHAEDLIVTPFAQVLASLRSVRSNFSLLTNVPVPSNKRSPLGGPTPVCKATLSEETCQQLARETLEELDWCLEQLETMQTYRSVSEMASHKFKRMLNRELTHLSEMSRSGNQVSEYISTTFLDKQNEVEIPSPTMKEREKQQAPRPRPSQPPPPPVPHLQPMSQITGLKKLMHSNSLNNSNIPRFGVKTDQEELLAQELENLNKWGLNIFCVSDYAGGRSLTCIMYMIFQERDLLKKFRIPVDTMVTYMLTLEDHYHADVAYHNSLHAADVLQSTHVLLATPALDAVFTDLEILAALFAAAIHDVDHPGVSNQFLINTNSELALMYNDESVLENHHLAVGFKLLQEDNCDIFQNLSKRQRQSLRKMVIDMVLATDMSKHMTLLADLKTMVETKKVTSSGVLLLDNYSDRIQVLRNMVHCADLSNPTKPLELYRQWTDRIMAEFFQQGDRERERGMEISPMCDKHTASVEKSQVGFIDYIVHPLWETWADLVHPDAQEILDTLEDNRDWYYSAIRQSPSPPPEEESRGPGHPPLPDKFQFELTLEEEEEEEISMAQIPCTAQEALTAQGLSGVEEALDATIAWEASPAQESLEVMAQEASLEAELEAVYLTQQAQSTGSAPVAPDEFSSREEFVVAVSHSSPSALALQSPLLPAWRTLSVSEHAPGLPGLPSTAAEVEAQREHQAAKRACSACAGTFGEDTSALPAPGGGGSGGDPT
The target of assay [11] is cGMP-dependent 3',5'-cyclic phosphodiesterase (Homo sapiens) (UniProt O00408). Description: Inhibition of N-terminal FLAG-tagged human PDE2A1 (2 to 941 residues) expressed in Baculovirus infected Sf9 insect cells at 12.5 uM using FAM-cAMP as substrate after 1 hr by fluorescence polarization assay relative to control.
Chain of cGMP-dependent 3',5'-cyclic phosphodiesterase (Homo sapiens) (O00408 whole entry, the tested form may be a part): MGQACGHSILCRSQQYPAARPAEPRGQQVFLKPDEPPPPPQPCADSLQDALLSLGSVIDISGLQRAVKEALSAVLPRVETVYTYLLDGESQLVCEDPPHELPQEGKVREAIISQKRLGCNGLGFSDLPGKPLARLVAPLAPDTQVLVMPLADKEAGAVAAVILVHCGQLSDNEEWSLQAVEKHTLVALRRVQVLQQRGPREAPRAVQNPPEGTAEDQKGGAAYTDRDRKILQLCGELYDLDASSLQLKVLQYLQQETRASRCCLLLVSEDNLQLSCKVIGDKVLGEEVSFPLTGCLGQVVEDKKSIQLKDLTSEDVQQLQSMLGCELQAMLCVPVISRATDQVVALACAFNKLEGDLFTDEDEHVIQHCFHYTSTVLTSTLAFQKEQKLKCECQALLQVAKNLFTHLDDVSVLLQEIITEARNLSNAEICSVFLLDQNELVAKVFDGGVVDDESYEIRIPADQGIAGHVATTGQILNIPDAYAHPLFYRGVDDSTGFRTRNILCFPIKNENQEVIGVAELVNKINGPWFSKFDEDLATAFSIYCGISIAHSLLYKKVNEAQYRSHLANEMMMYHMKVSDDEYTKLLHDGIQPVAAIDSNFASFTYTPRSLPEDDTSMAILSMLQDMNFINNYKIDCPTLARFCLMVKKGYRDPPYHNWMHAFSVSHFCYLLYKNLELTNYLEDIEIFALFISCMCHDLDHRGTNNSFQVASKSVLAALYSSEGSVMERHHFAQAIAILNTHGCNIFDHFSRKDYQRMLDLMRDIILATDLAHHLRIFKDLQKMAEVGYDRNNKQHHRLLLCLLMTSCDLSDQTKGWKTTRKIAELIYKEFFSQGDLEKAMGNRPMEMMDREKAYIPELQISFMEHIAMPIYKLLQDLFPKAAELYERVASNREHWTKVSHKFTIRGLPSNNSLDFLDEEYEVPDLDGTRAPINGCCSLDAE
For assay [12], the species on record is Homo sapiens. Description: Selectivity ratio of IC50 for N-terminal GST-tagged full length recombinant human PDE1A to IC50 for N-terminal GST-tagged full length recombinant human PDE5A1 catalytic domain.
For assay [13], the species on record is Homo sapiens. Description: Selectivity ratio of IC50 for N-terminal FLAG-tagged human PDE2A1 (2 to 941 residues) to IC50 for N-terminal GST-tagged full length recombinant human PDE5A1 catalytic domain.
In assay [14] the target is cGMP-inhibited 3',5'-cyclic phosphodiesterase 3B (Homo sapiens) (UniProt Q13370). Nature of the assay: Inhibition of N-terminal GST-tagged recombinant human PDE3B (592 end residues) expressed in Baculovirus infected Sf9 insect cells at 30 uM using FAM-cAMP as substrate after 1 hr by fluorescence polarization assay relative to control.
The target of assay [15] is 3',5'-cyclic-AMP phosphodiesterase 4A (Homo sapiens) (UniProt P27815). Description: Inhibition of N-terminal GST-tagged full length recombinant human PDE4A1A expressed in Baculovirus infected Sf9 insect cells at 8 uM using FAM-cAMP as substrate after 1 hr by fluorescence polarization assay relative to control.
In assay [16] the target is Dual specificity calcium/calmodulin-dependent 3',5'-cyclic nucleotide phosphodiesterase 1A (Homo sapiens) (UniProt P54750). Nature of the assay: Inhibition of N-terminal GST-tagged full length recombinant human PDE1A expressed in Baculovirus infected Sf9 insect cells at 30 uM using FAM-cAMP as substrate after 1 hr by fluorescence polarization assay relative to control.
Chain of Dual specificity calcium/calmodulin-dependent 3',5'-cyclic nucleotide phosphodiesterase 1A (Homo sapiens) (P54750 whole entry): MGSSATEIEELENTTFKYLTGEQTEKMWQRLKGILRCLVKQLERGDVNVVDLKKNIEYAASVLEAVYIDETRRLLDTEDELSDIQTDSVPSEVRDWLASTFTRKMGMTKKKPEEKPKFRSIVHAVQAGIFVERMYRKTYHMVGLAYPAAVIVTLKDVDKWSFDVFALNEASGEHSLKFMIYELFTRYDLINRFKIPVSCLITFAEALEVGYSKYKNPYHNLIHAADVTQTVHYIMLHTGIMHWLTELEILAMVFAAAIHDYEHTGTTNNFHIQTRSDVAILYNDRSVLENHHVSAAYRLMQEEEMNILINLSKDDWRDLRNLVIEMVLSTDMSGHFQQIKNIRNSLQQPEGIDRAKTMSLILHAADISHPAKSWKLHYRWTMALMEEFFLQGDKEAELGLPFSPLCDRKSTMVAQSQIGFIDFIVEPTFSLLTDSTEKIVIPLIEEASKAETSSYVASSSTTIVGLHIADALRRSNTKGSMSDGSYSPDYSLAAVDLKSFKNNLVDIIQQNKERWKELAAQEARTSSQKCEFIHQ

For assay [17], the target named is cGMP-dependent 3',5'-cyclic phosphodiesterase (Homo sapiens) (UniProt O00408). Nature of the assay: Inhibition of N-terminal FLAG-tagged human PDE2A1 (2 to 941 residues) expressed in Baculovirus infected Sf9 insect cells at 30 uM using FAM-cAMP as substrate after 1 hr by fluorescence polarization assay relative to control.
Assay [18] has as its system Thoracic aorta. Description: Vasorelaxant activity in norepinephrine-pretreated New Zealand rabbit thoracic aorta assessed as increase in aortic relaxation at 1 uM measured after 15 mins relative to control. The assay is classed as functional, Oryctolagus cuniculus. More on the design: scale not given: the % may be the effect or the level left. Summed up: as §1
Assay [19] concerns the target cGMP-dependent 3',5'-cyclic phosphodiesterase (Homo sapiens) (UniProt O00408). Description: Inhibition of N-terminal FLAG-tagged human PDE2A1 (2 to 941 residues) expressed in Baculovirus infected Sf9 insect cells at 5.5 uM using FAM-cAMP as substrate after 1 hr by fluorescence polarization assay relative to control.
In assay [20] the target is Dual specificity calcium/calmodulin-dependent 3',5'-cyclic nucleotide phosphodiesterase 1A (Homo sapiens) (UniProt P54750). Description: Inhibition of N-terminal GST-tagged full length recombinant human PDE1A expressed in Baculovirus infected Sf9 insect cells at 5.5 uM using FAM-cAMP as substrate after 1 hr by fluorescence polarization assay relative to control.
Assay [21] deals with 3',5'-cyclic-AMP phosphodiesterase 4A (Homo sapiens) (UniProt P27815). Description: Inhibition of N-terminal GST-tagged full length recombinant human PDE4A1A expressed in Baculovirus infected Sf9 insect cells at 1 uM using FAM-cAMP as substrate after 1 hr by fluorescence polarization assay relative to control.
The target of assay [22] is cGMP-inhibited 3',5'-cyclic phosphodiesterase 3B (Homo sapiens) (UniProt Q13370). Nature of the assay: Inhibition of N-terminal GST-tagged recombinant human PDE3B (592 end residues) expressed in Baculovirus infected Sf9 insect cells at 5.5 uM using FAM-cAMP as substrate after 1 hr by fluorescence polarization assay relative to control.

pIC50: −log10 of the molar value.

As for `CCc1ccc(C2c3[nH]c4ccccc4c(=O)c3CN2c2ncc(-c3cccnc3F)cn2)s1` (stereo not given), in [1], the negative logarithm of the IC50 (pIC50) was 9.09.
`CCc1ccc(C2c3[nH]c4ccccc4c(=O)c3CN2c2ncc(-c3cccnc3)cn2)s1` (stereo not given): in assay [1], the negative-log IC50 (pIC50) was 9.17.
With `CCc1ccc(C2c3[nH]c4ccccc4c(=O)c3CN2c2ncc(Br)cn2)s1` (stereo not given), in assay [1], the pIC50 was 8.48.
In the case of `OCc1ccc(-c2nccc3c2[nH]c2ccccc23)o1` [PERLOLYRIN], the negative-log IC50 (pIC50) in assay [2] is 5.03.
On to `CCc1ccc([C@H]2c3[nH]c4ccccc4c(=O)c3CN2c2ncc(-c3ccccn3)cn2)o1`, for which the Ratio IC50 is greater than 2500 in the assay listed under Homo sapiens [3]; 3.9 in the assay filed under Homo sapiens [5]; greater than 10000 in the assay filed under Homo sapiens [9]; greater than 10000 in the assay listed under Homo sapiens [12]; greater than 10000 in the assay filed under Homo sapiens [13]. Besides, the values for the negative-log IC50 (pIC50) in [4] and in assay [1] were 8.42 and 9.01, respectively. The inhibition stood at 7.5% in [6], 10% in [7], 12% in [10] and 51% in assay [11]. The Activity in the assay with Thoracic aorta [8] is recorded as 30%.
On to `CCc1ccc(C2c3[nH]c4ccccc4c(=O)c3CN2c2ccccn2)s1` (stereo not given), for which the negative logarithm of the IC50 (pIC50) in assay [1] was 8.55.
For `CCc1ccc(C2c3[nH]c4ccccc4c(=O)c3CN2c2ncccn2)o1` (stereo not given), the Ratio IC50 in the assay listed under Homo sapiens [3] was greater than 2500; in the assay listed under Homo sapiens [5], 2; in the assay listed under Homo sapiens [9], greater than 10000; in the assay filed under Homo sapiens [12] it was greater than 10000; in the assay listed under Homo sapiens [13] it was greater than 10000. Also, the pIC50 in assay [4] was 8.21; in assay [1] it was 8.50. For the same compound, the inhibition is 3.5% in assay [14], 11% in assay [15], 3.5% in assay [16] and 33% in [17].
As for `CCc1ccc(C2c3[nH]c4ccccc4c(=O)c3CN2c2ncc(-c3ccccn3)cn2)o1` (racemic), the Ratio IC50 was greater than 2500 in the assay listed under Homo sapiens [3]; 4.3 in the assay filed under Homo sapiens [5]; greater than 10000 in the assay filed under Homo sapiens [9]; greater than 10000 in the assay listed under Homo sapiens [12]; greater than 10000 in the assay listed under Homo sapiens [13]. Further, the pIC50 was 8.64 in [4] and 9.27 in assay [1]. Besides, the Activity in the assay with Thoracic aorta [18] is recorded as greater than 90%. In addition, the inhibition was 10% in [19], 2.5% in assay [20], 5% in [21] and 8% in assay [22].

By pIC50 is commonly meant −log10 of the IC50, conventionally taken in molar units. The inhibition is the percentage by which the read-out fell short of the control.
